The values that follow come from PubChem BioAssay.

Assay [1] is described as follows: inhibitors of TNFa-induced NFkB p65 translocation, primary screen, imaging, HUVEC, MLSMR starter and 10KST1 sets (AID 438;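 active = inhibition above 20% together with a positive visual image hit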;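 note: compound added about 3h40 before a 20 min TNFalpha stimulation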;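 for inhibition: signal is the nuclear over cytoplasmic p65 intensity ratio per well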). The settings on record: HUVEC TNFa-induced p65 nuclear translocation; cell count: measured here: nuclei count (cytotoxicity indicator), at 2.08 µM; inhibition: at 2 µM, stronger effect = higher value, 0% TNFa-plus-vehicle, 100% no-TNFa wells.
The nature of assay [2]: endothelial E-selectin expression blockers – imaging, HUVEC, immunofluorescence, MLSMR starter and 10KST1 sets, primary screen (AID 487;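 active = visually confirmed hit in the image check and inhibition above 20%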;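 for inhibition: signal is fraction of cell area covered by stained E-selectin grains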;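 for nuclei count: 100% = median nuclei count of all wells on the same plate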). The settings on record: HUVEC TNFalpha-induced E-selectin immunofluorescence imaging, at 2 µM; inhibition: stronger effect = higher value; nuclei count: measured here: cell number, toxicity.
Assay [3] is described as follows: Primary imaging screen for DUSP6 inhibitors that restore phospho-Erk in transfected HeLa cells, chemical complementation (AID 609;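 active = compounds giving at least 50% inhibition in the cell-based MKP-3 phosphatase rescue imaging test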;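 for inhibition: phospho-Erk level distribution per well compared with pooled transfected vehicle control wells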). The settings on record: HeLa MKP-3 transfected, phospho-Erk imaging KS statistic, at 10 µM, cells stimulated with TPA for 15 min.
In assay [4] the target is Dual specificity protein phosphatase 6 (Homo sapiens) (UniProt Q16828). Described as above. The settings on record: HeLa MKP-3 transfected, phospho-Erk imaging KS statistic; at 10 µM; stronger effect = higher value; cells stimulated with TPA for 15 min.
Sequence of Dual specificity protein phosphatase 6 (Homo sapiens) (Q16828 whole entry, looked up): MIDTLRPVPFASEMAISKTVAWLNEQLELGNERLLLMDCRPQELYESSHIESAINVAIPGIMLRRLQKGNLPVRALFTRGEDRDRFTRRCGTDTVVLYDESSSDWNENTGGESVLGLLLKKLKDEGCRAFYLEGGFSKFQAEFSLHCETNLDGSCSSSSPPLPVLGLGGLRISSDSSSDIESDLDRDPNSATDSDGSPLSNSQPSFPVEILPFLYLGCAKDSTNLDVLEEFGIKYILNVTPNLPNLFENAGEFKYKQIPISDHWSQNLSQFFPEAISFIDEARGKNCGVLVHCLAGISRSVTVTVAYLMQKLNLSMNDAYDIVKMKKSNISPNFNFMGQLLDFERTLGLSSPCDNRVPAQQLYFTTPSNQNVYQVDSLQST
Assay [5] addresses Voltage-gated potassium channel subunit beta-2 (Rattus norvegicus) (UniProt P62483). Description: inhibitors of rat Kvbeta2 reductase activity – biochemical, NADPH fluorescence, primary screen (AID 622;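 active = fluorescence slope higher than the sample average by over 3 SD, cut at about -0.22 in these data, passing the limit was not always enough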;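 note: slope of raw intensity against log time taken from 70 to 1610 s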). As to conditions: recombinant KvBeta, 4-cyanobenzaldehyde reduction, at 10 µM, stronger effect = higher value.
Assay [6] shares this target. As to the kind of experiment: enhancers of rat Kvbeta2 NADPH turnover – biochemical, NADPH fluorescence, primary screen (AID 623;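 active = NADPH fluorescence slope more negative than the mean of all samples by about 3 SD, 99.7% confidence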;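 note: fluorescence intensity change per second fitted from 20 to 320 s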). As to conditions: Recombinant KvBeta, NADPH fluorescence decrease slope, 10 min; at 10 µM; stronger effect = lower value.
Assay [7] addresses Alpha-2C adrenergic receptor (Homo sapiens) (UniProt P18825). Description: compounds altering alpha2C-coupled GIRK flux – cell-based, HEK293 alpha2C/GIRK1/2, thallium flux, primary screen (AID 624).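 Note: slope of fluorescence ratio to pre-addition baseline per second over 15 to 24 s.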 The settings on record: thallium flux BTC fluorescence, at 10 µM, actives lie on both sides.
Assay [8] is described as follows: inhibitors of larval lipid processing in zebrafish, primary screen, whole organism, PED6 fluorescence, gall bladder and intestine (AID 686;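 active = a full or partial loss of lipid-probe fluorescence in the fish gall bladder, intestine or both, judged by eye; inactive = no fluorescence loss, or compound toxic to the fish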;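 note: larvae 5 to 7 days old with five fish per well; signal comes from phospholipase A2 cleavage of quenched PED6 carried via bile; overnight exposure to compound and PED6 before scoring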). The settings on record: Zebrafish larvae PED6 lipid processing, fluorescence scoring; screened at 20 µM (by protocol). An outline of the steps:
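Also added: quenched phospholipase substrate PED6, 100 nM final, ingested by larvae; System: zebrafish larvae, 5-7 d; Quantity: 5 larvae per well; Compound: 20 µM single dose; Schedule: overnight compound and PED6 incubation; Read-out: visual per-well fluorescence inhibition score; Measured by: By-eye fluorescence microscopy; Medium: E3.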

Assay [9] can be described thus: loss of swimming-algae plug formation – whole organism, Chlamydomonas reinhardtii, WT vs cilia-less mutant, absorbance, 96-well, primary screen (AID 463189;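 active = inhibition at or above 50% relative to wild type and mutant plate controls; inactive = inhibition below 50%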;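 note: 0% = wild type cc124 cells in DMSO and 100% = ciliumless bld1 mutant cells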). The settings on record: Chlamydomonas reinhardtii gravitaxis, OD600 absorbance, 2 days; at 10 µM; stronger effect = higher value.
Where [10] appears, read: measured here: cell density z-score.
Setting [11] is: measured here: nuclear c-Myc green intensity z-score.
Setting [12] is: measured here: nuclear pErk red intensity z-score, stronger effect = higher value.

Calls of active or inactive are those of the source.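 Rule for the calls, unless noted: active = fluorescence slope after compound addition differing from the mean of all screened samples at 99.7% confidence, in either direction; inactive = the rest.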

Sequence of Alpha-2C adrenergic receptor (Homo sapiens) (P18825 whole entry, looked up): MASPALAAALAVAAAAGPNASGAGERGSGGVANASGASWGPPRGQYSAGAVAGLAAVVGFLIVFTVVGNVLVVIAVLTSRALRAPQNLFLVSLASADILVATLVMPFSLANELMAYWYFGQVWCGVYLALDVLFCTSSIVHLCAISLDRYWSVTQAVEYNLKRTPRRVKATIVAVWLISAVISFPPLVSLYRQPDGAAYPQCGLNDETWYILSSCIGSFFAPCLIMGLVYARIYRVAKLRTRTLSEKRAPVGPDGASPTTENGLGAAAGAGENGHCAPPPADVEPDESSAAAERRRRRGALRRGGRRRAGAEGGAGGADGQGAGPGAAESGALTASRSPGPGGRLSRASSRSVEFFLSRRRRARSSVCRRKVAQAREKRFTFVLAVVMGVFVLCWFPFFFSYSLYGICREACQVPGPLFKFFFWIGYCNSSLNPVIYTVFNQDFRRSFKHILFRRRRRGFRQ
Sequence of Voltage-gated potassium channel subunit beta-2 (Rattus norvegicus) (P62483 whole entry, looked up): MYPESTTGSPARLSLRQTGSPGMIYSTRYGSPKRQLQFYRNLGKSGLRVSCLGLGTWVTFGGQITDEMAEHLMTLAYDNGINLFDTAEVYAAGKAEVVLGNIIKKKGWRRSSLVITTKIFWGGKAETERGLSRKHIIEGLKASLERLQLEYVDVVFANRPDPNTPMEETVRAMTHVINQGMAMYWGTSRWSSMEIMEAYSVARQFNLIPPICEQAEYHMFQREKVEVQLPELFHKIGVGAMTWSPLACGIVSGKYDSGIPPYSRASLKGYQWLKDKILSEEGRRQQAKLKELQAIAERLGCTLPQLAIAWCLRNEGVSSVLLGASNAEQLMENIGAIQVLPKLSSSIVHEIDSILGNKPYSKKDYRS

Turning to `COC(=O)c1ccc(=O)n(Cc2ccc3c(c2)OCO3)c1`, the cell count in assay [1] was 394. Moreover, the inhibition (in general, the change of the read-out against control, counted positive when it falls) in assay [1] is -2.1% (inactive); in [2], -128% (inactive); in [4], 2.46% (inactive); in assay [9] it was -6.36% (inactive). For the same molecule, in assay [2], the nuclei count amounted to 137%. In addition, the values for the z-score in [3] (setting [10]), in assay [3] (setting [11]) and in assay [3] (setting [12]) were 2.55, 0.425 and -1.58, respectively. Moreover, the fluorescence slope in assay [5] is -0.427 (inactive). Also, the NADPH fluorescence slope in [6] is -4.6e-05 (inactive). Also, the slope in assay [7] is 0.00627 (inactive). In addition, the call in assay [8] was inactive.
Regarding `CC(C)Cc1nc(N2CCOCC2)c(C#N)c2c1CCC2`, the cell count in assay [1] turned out to be 488. Also, the inhibition in assay [1] was 3.3% (inactive); in [2], -87.5% (inactive); in [4], -5.26% (inactive); in assay [9], -5.18% (inactive). For the same molecule, in [2], the nuclei count amounted to 114%. Also, the results for the z-score in [3] (setting [10]), in assay [3] (setting [11]) and in assay [3] (setting [12]) were -1.23, 0.0175 and 0.0727, respectively. Further, the fluorescence slope in assay [5] was -0.511 (inactive). Also, the NADPH fluorescence slope in assay [6] is -1.9e-05 (inactive). Besides, the slope in assay [7] was 0.00512 (inactive). In assay [8], the outcome was “inactive; toxic”.
Regarding `COc1ccc(Nc2cc(C)nc3ccccc23)cc1`, the cell count in [1] worked out at 467. The inhibition is -5.2% (inactive) in assay [1], 36% (inactive) in assay [2], 4.72% (inactive) in [4] and 17.6% (inactive) in assay [9]. Moreover, the nuclei count in assay [2] came to 118%. In addition, the z-score in assay [3] (setting [10]) is 0.29; in [3] (setting [11]), 0.934; in assay [3] (setting [12]), -1.53. The fluorescence slope in assay [5] is -0.429 (inactive). Moreover, the NADPH fluorescence slope in [6] is -2.1e-05 (inactive). In addition, the slope in assay [7] is 0.00465 (inactive). Moreover, the result in assay [8] was inactive.
With `CCN(CC)c1ccc2cc(C(=O)Nc3ccccn3)c(=O)oc2c1`, the cell count in assay [1] turned out to be 384. In addition, the inhibition in assay [1] is -12% (inactive); in assay [2], 0.4% (inactive); in [4] it was -2.07% (inactive); in assay [9] it was 20.3% (inactive). In assay [2], the nuclei count was 80.2%. Moreover, the values for the z-score in assay [3] (setting [10]), in [3] (setting [11]) and in assay [3] (setting [12]) were -0.204, 0.482 and 0.701, respectively. The fluorescence slope in assay [5] was -0.433 (inactive). Further, the NADPH fluorescence slope in assay [6] was -2.6e-05 (inactive). Moreover, in assay [7], the slope is 0 (inactive). Besides, the call in assay [8] was inactive.
Take `OCCCc1nc2ccccc2n1CCc1ccccc1`: in assay [1], the cell count amounted to 390. The inhibition in assay [1] is -15.7% (inactive); in [2] it was -395% (inactive); in [4], 20.8% (inactive); in assay [9], 15.3% (inactive). The nuclei count in assay [2] was 203%. For the same molecule, the z-score was 1.19 in [3] (setting [10]), -1.69 in assay [3] (setting [11]) and -0.407 in [3] (setting [12]). Also, the fluorescence slope in assay [5] is -0.421 (inactive). The NADPH fluorescence slope in [6] was -4.3e-05 (inactive). The slope in assay [7] is 0.00481 (inactive). Besides, the outcome in assay [8] was inactive.
As to `OCCNc1nc(-c2ccccc2)c2ccccc2n1`, the cell count in assay [1] worked out at 419. Further, the inhibition was -4.7% (inactive) in [1], -153% (inactive) in assay [2], -10.1% (inactive) in [4] and -5.43% (inactive) in assay [9]. The nuclei count in [2] was found to be 133%. Also, the z-score is -0.162 in assay [3] (setting [10]), 1.09 in [3] (setting [11]) and -0.852 in assay [3] (setting [12]). For the same molecule, in assay [5], the fluorescence slope is -0.341 (inactive). In [6], the NADPH fluorescence slope is -1.3e-05 (inactive). In [7], the slope is 0.00672 (inactive). Besides, in [8], the molecule was called inactive.
For the molecule `CN1CCN(c2ncnc3c2[nH]c2ccc(F)cc23)CC1`, the cell count in assay [1] was determined as 330. The inhibition is -15.6% (inactive) in assay [1], -17.5% (inactive) in [2], -8.76% (inactive) in assay [4] and 32.3% (inactive) in assay [9]. For the same molecule, the nuclei count in assay [2] worked out at 64.2%. Further, the z-score is -0.484 in [3] (setting [10]), 0.264 in [3] (setting [11]) and -0.525 in assay [3] (setting [12]). Further, the fluorescence slope in [5] was -0.382 (inactive). In assay [6], the NADPH fluorescence slope is -8e-05 (inactive). The slope in assay [7] was 0.00525 (inactive). For the same molecule, the outcome in assay [8] was inactive.
